Data taken from PMC9060504 (Proceedings of the National Academy of Sciences of the …, 2022).

Legend:
[1] = biological target: T1, STIM1 together with Orai3 (Homo sapiens, UniProt Q9BRQ5); conditions: cited from earlier work
[2] = Trans:cis isomer ratio by 1H NMR; format: physicochemical
[3] = biological target: NCX1 (Homo sapiens, UniProt P32418); assay: Ca2+ imaging of reverse Na+/Ca2+ exchange in cells overexpressing NCX1; format: cell-based
How it was run: (§1)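 Cells were loaded with 5 μM Cal-590 in Ringer's solution for 60 min, excited at 560 nm, and imaged every 3 or 10 s. Each experiment recorded 10 to 97 cells, and their responses were averaged. The Ca2+ change after activating each transport mechanism with 100 μM test compound present was normalized to the change in DMSO-treated control cells.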

[4] = Photostability under repeated illumination; format: physicochemical; conditions: eight cycles 365/520 nm, 1% DMSO in PBS
How it was run: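 Test compound at 26 μM in 1% DMSO/PBS was exposed to eight cycles of alternating 5-min 365 nm and 520 nm LED illumination. Absorbance at 329 nm was recorded throughout.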

[5] = biological target: STIM1 (Homo sapiens, UniProt Q13586); assay: TIRFM of STIM1 clustering at ER–PM junctions; format: cell-based; conditions: 100 μM, after ER Ca2+ depletion with TG
How it was run: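 TIRFM used a 100× (N.A. 1.49) objective. STIM1-mCherry cells were held in zero-Ca2+ solution with 400 nM thapsigargin for 10 min, then received 100 μM test compound and were imaged before and 20 min after. Orai1-EGFP/STIM1-mCherry cells were preincubated with 100 μM compound in zero Ca2+ and imaged before and 10 min after adding 400 nM thapsigargin.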

[6] = test system: SOCE in TG neurons; assay: Ca2+ imaging of SOCE in cultured trigeminal ganglion neurons; format: cell-based, mouse; conditions: 100 μM
How it was run: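 Mouse trigeminal ganglion neurons were acutely dissociated, cultured and loaded with Cal-590. They were held for 10 min in Ca2+-free solution with 1 μM thapsigargin, with or without 100 μM test compound. SOCE was then induced by superfusion with 0.5 mM Ca2+, without or with 360 nm illumination. Fluorescence time courses came from n = 71 to 179 cells per group.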

[7] = biological target: T1, STIM1 together with Orai3; assay: Whole-cell patch-clamp CRAC current in cells coexpressing STIM1 and Orai3; format: cell-based
[8] = biological target: Orai1 P245L (Homo sapiens, UniProt Q96D31, P245L); assay: Current recording, constitutively open Orai1 P245L mutant; format: cell-based; conditions: 10 μM
How it was run: (§2)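 Whole-cell currents were recorded from cells expressing the Orai1 mutant or the chimera (the chimera with STIM1). Cells were superfused with extracellular solution containing 10 mM Ca2+, with or without 10 μM test compound or 10 μM La3+. During recording, cells were kept dark or illuminated at the indicated wavelengths. Time courses and I-V plots were collected.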

[9] = biological target: STIM1 and Orai1 (CRAC channel) (Homo sapiens, UniProt Q96D31); assay: Whole-cell patch-clamp CRAC current in HEK293 cells expressing STIM1 and Orai1; format: cell-based
[10] = biological target: Orai2 (Homo sapiens, UniProt Q96SN7); assay: Ca2+ imaging of SOCE, Orai TKO HEK293 cells expressing STIM1 and Orai2; format: cell-based; conditions: 100 μM, dark
[11] = biological target: TRPV1 (Homo sapiens, UniProt Q8NER1); assay: Ca2+ imaging of TRPV1-mediated Ca2+ influx in STIM DKO cells; format: cell-based; conditions: 100 μM
How it was run: as §1

[12] = biological target: Orai1 V102A (Homo sapiens, UniProt Q96D31, V102A); assay: Current recording, constitutively open Orai1 V102A mutant; format: cell-based; conditions: 10 μM
How it was run: as §2

[13] = test system: O1N–O3C chimeric Orai channel; assay: Current recording, STIM1 with chimeric O1N–O3C channel; format: cell-based; conditions: 10 μM
How it was run: as §2

[14] = test system: EMT6-GFP murine breast cancer cells; assay: Pulmonary metastatic assay; format: in vivo, mouse
How it was run: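 EMT6-GFP cells were treated for 1 h with 1% DMSO or 200 µM test compound, with or without 10 s of 365 nm light (16 mW/cm²) at 0, 30 and 60 min. They were then washed and injected into the tail vein of 8-wk BALB/c mice (5 × 10⁴ cells). After 20 min, lungs were perfused, agarose-inflated and cut into 1–2 mm slices. Slices were cultured 7 d at 37 °C, and GFP⁺ colonies counted (3 slices/mouse, 5 mice/group). GFP⁺ cell percentage was then measured by flow cytometry.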

[15] = biological target: T2, Orai3 (Homo sapiens, UniProt Q9BRQ5); assay: Current recording, HEK293 cells expressing Orai3 alone; format: cell-based; conditions: 100 μM, with or without 360 nm light
[16] = test system: NFAT transcription in Jurkat NFAT-P/Luciferase (JNL) cells; assay: NFAT-dependent luciferase assay in JNL cells; format: cell-based, human; conditions: 100 μM
[17] = test system: SOCE in HEK293 cells; assay: Ca2+ imaging of SOCE in HEK293 cells; format: cell-based; conditions: 100 μM, 1 mM Ca2+, TG
[18] = test system: InsP3R; assay: Ca2+ imaging of IP3-mediated ER Ca2+ release in STIM DKO cells; format: cell-based; conditions: 100 μM
How it was run: as §1

[19] = biological target: T3, Orai1 (Homo sapiens, UniProt Q96D31); format: cell-based; conditions: Orai1 alone, 100 μM, with or without 360 nm light
[20] = biological target: TRPC6 (Homo sapiens, UniProt Q9Y210); assay: Ca2+ imaging of TRPC6-mediated Ca2+ influx in STIM DKO cells; format: cell-based; conditions: 100 μM
How it was run: as §1

[21] = test system: capsaicin-induced nocifensive behavior; assay: Capsaicin-induced forelimb eye wiping test; format: in vivo, mouse
How it was run: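 Male C57BL/6JOLAHSD mice (3–4 wk, 5–6 per group) were handled for 2 d and habituated to the cage for 10 min. A 10-μL drop went to the right eye: vehicle (0.1% ethanol in SES), 1 μM capsaicin, 100 μM test compound, or capsaicin plus compound. Forelimb wipes were counted for 5 min, starting 5 min after dosing. Where used, 365 nm light (16 mW/cm², 3 cm, 60 s) was given and counting began 5 min later. Light alone was also tested.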

[22] = biological target: T3, Orai1; assay: Ca2+ imaging of SOCE, Orai TKO HEK293 cells expressing STIM1 and Orai1; format: cell-based; conditions: 100 μM, dark
[23] = biological target: STIM1 together with Orai2 (Homo sapiens, UniProt Q96SN7); assay: Whole-cell patch-clamp CRAC current in cells coexpressing STIM1 and Orai2; format: cell-based
[24] = biological target: T2, Orai3; assay: Ca2+ imaging of SOCE, Orai TKO HEK293 cells expressing STIM1 and Orai3; format: cell-based; conditions: 100 μM, dark
[25] = biological target: TRPC3 (Homo sapiens, UniProt Q13507); assay: Ca2+ imaging of TRPC3-mediated Ca2+ influx in STIM DKO cells; format: cell-based; conditions: 100 μM
How it was run: as §1

[26] = test system: O3N–O1C chimeric Orai channel; assay: Current recording, STIM1 with chimeric O3N–O1C channel; format: cell-based; conditions: 10 μM
How it was run: as §2

[27] = cells treated with 200 μM, no illumination

STIM1 and Orai1 (CRAC channel), sequence (Q96D31 whole entry): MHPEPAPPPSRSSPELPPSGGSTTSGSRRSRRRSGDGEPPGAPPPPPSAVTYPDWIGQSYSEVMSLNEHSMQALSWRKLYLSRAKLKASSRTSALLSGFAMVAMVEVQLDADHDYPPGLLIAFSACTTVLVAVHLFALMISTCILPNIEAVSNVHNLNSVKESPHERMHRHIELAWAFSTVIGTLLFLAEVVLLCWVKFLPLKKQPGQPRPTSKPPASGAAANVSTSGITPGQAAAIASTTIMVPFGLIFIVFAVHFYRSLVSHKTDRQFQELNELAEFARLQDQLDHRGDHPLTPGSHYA
STIM1 and Orai1 (CRAC channel), sequence (Q13586 23-685 partner): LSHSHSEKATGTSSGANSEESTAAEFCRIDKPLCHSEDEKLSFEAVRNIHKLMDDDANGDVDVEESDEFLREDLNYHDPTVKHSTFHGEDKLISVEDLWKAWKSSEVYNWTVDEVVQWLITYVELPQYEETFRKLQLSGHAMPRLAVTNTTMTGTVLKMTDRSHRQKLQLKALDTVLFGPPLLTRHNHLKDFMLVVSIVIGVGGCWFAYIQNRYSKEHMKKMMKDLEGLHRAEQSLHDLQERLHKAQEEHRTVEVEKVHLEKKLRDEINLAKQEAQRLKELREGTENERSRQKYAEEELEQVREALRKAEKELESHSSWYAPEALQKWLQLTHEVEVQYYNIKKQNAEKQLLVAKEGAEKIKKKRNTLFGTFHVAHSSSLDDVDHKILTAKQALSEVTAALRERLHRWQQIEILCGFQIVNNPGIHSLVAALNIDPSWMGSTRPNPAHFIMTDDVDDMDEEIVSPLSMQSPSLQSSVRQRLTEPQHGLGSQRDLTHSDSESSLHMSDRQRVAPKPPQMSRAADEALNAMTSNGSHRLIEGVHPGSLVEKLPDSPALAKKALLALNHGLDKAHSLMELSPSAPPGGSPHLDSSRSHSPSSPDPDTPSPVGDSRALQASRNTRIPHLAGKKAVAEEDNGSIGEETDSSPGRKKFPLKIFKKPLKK
TRPV1, sequence (Q8NER1 whole entry, species assumed): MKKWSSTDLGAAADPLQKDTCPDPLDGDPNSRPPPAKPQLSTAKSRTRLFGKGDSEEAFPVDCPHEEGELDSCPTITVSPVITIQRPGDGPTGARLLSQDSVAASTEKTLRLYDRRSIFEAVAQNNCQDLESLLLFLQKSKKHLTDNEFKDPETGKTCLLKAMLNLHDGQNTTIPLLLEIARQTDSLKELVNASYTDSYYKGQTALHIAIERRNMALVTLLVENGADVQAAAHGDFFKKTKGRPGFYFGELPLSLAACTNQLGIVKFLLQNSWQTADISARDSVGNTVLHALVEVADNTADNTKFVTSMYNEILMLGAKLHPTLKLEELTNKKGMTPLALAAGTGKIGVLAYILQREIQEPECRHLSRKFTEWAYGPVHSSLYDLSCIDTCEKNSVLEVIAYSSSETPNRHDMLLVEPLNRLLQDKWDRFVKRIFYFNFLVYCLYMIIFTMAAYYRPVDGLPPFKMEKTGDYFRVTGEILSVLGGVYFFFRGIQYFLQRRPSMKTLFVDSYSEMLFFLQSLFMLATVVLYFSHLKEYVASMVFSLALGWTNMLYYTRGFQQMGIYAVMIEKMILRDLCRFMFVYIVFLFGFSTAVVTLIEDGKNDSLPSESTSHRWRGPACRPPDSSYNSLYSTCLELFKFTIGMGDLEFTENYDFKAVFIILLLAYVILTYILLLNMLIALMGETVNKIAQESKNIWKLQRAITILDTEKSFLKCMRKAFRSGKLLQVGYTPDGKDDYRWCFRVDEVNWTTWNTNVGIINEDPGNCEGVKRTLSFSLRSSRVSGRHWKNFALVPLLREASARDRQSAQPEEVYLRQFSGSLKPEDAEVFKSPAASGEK
NCX1, sequence (P32418 36-973): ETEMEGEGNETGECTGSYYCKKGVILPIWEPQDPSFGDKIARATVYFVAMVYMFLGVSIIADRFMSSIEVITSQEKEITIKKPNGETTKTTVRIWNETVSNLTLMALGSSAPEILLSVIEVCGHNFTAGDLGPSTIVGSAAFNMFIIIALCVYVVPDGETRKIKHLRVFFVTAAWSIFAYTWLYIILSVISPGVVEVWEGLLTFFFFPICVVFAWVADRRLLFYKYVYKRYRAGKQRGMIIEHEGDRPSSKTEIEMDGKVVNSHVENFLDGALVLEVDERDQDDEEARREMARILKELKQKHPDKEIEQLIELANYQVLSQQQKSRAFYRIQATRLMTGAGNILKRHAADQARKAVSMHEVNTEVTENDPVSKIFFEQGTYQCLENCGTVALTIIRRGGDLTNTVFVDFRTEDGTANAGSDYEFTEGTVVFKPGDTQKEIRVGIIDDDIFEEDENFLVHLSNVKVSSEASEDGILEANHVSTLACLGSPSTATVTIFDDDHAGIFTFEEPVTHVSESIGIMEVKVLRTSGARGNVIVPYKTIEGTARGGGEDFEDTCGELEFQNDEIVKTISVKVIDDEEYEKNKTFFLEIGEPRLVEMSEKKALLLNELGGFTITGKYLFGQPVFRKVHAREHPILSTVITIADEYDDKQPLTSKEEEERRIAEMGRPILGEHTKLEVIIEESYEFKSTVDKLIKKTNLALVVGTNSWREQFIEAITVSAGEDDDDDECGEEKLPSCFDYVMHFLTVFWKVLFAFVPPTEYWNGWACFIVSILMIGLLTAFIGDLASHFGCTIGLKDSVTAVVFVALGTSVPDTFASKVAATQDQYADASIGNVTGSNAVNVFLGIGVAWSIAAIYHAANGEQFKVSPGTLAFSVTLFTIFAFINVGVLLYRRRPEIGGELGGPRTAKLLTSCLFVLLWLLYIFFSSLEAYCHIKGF
STIM1, sequence (Q13586 23-685, species assumed): as the sequence (Q13586 23-685 partner) above
TRPC6, sequence (Q9Y210 whole entry, species assumed): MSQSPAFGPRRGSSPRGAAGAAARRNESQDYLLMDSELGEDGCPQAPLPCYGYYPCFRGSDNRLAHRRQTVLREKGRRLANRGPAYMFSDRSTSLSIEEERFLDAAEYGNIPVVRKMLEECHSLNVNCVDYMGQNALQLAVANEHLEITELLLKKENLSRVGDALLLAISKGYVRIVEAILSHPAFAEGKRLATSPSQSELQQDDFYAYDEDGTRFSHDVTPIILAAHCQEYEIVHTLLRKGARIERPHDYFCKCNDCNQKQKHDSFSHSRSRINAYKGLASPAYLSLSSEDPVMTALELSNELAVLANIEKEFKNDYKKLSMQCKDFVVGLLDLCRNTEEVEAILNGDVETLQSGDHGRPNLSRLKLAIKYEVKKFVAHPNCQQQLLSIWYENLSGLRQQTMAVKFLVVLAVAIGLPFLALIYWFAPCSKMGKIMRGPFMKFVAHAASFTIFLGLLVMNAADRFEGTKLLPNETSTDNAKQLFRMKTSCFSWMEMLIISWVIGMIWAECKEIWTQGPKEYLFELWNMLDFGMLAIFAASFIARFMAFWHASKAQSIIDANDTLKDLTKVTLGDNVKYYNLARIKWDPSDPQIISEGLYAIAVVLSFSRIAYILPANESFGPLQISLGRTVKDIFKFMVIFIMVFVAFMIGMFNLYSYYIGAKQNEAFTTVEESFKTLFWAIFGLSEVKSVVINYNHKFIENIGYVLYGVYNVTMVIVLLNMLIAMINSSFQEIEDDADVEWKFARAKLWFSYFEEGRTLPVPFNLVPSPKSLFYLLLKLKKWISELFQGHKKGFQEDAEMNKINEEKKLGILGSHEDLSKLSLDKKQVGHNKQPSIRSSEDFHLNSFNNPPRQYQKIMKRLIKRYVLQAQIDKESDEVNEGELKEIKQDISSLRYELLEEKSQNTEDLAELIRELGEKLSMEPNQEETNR
TRPC3, sequence (Q13507 whole entry, species assumed): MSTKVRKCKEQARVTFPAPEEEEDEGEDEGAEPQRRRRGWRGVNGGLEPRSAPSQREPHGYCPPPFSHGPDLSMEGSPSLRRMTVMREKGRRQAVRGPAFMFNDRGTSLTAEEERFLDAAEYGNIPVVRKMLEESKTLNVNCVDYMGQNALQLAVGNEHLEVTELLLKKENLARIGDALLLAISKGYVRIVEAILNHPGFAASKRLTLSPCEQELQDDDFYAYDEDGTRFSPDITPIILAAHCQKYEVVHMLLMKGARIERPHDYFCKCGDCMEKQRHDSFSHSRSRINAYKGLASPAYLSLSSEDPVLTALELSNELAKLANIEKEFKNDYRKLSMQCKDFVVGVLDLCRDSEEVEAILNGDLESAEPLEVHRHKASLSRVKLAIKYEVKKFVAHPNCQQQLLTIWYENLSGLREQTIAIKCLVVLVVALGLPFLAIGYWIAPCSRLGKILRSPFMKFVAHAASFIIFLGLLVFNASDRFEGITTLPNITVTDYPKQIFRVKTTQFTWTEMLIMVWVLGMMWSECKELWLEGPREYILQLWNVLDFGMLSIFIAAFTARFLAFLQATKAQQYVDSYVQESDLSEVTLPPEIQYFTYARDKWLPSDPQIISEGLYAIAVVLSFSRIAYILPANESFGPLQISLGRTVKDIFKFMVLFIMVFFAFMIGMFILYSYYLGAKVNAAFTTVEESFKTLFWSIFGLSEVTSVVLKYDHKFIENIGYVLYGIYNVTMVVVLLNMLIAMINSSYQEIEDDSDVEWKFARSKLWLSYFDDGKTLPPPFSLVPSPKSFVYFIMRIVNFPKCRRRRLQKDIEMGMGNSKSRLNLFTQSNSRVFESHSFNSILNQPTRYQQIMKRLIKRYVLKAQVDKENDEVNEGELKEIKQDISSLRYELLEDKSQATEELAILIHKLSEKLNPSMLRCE
Orai1 V102A, sequence (Q96D31 whole entry V102A): as the sequence (Q96D31 whole entry) above, with V102A counted along it
Orai1 P245L, sequence (Q96D31 whole entry P245L, the tested form may be a part): as the sequence (Q96D31 whole entry) above, with P245L counted along it
Orai2, sequence (Q96SN7 whole entry): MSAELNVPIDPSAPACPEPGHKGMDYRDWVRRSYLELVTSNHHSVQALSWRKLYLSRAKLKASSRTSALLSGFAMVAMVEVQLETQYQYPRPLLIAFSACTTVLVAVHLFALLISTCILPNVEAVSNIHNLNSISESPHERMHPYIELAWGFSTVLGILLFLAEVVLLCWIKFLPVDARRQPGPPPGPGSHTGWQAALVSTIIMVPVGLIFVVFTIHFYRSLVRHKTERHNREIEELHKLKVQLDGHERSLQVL
STIM1 together with Orai2, sequence (Q96SN7 whole entry): as above

In the case of `O=C(Nc1ccn(Cc2ccccc2Oc2ccccc2)n1)c1c(F)cccc1F` [GSK5503A], the “Sensitivity of Orai3 current” value [1] is given as “sensitive”.
In the case of `O=C(Nc1ccn(Cc2ccc(O)cc2C(F)(F)F)n1)c1c(F)cccc1F` [GSK7975A], the “Sensitivity of Orai3 current” value [1] is given as “sensitive”.
In the case of `OB(O)c1ccc(/N=N/c2ccccc2)cc1` [LOCI-1], the “Trans isomer content, dark-adapted” value [2] is reported as 94%, the “Effect on sodium–calcium exchange activity” value [3] is reported as “did not inhibit” and the “Photofatigue on repeated illumination” value [4] is reported as “without significant photofatigue”. The “Effect on clustering of STIM1 in puncta at ER–PM junctions” value [5] was “did not affect”, the “Effect on SOCE in TG neurons” value [6] was “inhibited” and the Ki [7] was 131 ± 24 µM. For the same compound, the inhibition at 100 µM ([7]; read-out: Average inhibition of Orai3 activity) was roughly 35%, the “Effect on Orai1 P245L current” value [8] was “strongly inhibited” and the “Control of channel activity when infused into the cytosol via the patch pipette” value ([9]; 0.5 mM in pipette solution) was “failed to do so”. The Ki ([9]; Ki, dose-inhibition analysis, HEK293 STIM1+Orai1, LOCI-1 n = 3, LOCI-2 n = 4) was 5.5 ± 0.26 µM, the “Restoration of inhibited current by 360 nm light” value ([9]; LOCI-1 10 μM, LOCI-2 10 μM, 2-APB 100 μM) was “fully restored” and the “Effect on SOCE mediated by Orai2” value [10] was “strongly inhibits”. The “Effect on TRPV1-mediated Ca2+ influx” value [11] was “did not affect”, the “TRPV1 activity in presence of cis or trans conformations” value ([11]; HEK293 STIM DKO cells expressing TRPV1) was “unchanged” and the “Effect on Orai1 V102A current” value [12] was “negligible effect”. For the same compound, the “Effect on O1N–O3C channel current” value [13] was “strongly inhibited”, the “GFP-positive cancer cells in lung tissue” value ([14]; cells treated with 200 μM and 365 nm illumination) was roughly 1.3% and the “GFP-positive cancer cells in lung tissue” value [14, 27] was roughly 0.65%. For the same compound, the “Number of metastatic colonies vs DMSO” value [14, 27] was “significantly fewer metastatic colonies”, the “Current change on application” value [15] was “did not induce a notable current change” and the “Inhibition of NFAT transcription” value ([16]; 16 h, in the dark) was “more than 80%”. For the same compound, the “NFAT transcription after 365 nm light” value ([16]; two pulses of 365 nm light) was “fully restore transcription to control levels”, the “Effect on SOCE” value [17] was “inhibited” and the “Effect on IP3-mediated Ca2+ release” value [18] was “did not affect”. For the same compound, the “Current change on application” value [19] was “did not induce a notable current change”, the “Effect on TRPC6-mediated Ca2+ influx” value [20] was “did not affect” and the “Eye wiping response, applied alone” value ([21]; 100 μM alone, topical to eye) was “neither LOCI-1 nor 365 nm light elicits an appreciable nocifensive behavior”. For the same compound, the “Inhibitory effect on eye wiping after a pulse of 365 nm light” value ([21]; 100 μM with 1 μM capsaicin, 365 nm 60 s) was “fully reversed”, the “Eye wiping response, cotreatment with capsaicin” value ([21]; 100 μM with 1 μM capsaicin, topical to eye, vs capsaicin alone) was “significantly lower responses” and the “Effect on SOCE mediated by Orai1” value [22] was “strongly inhibits”. The Ki [23] was 15.5 ± 1.8 µM, the “Effect on SOCE mediated by Orai3” value [24] was “not” and the “Effect on TRPC3-mediated Ca2+ influx” value [25] was “did not affect”. The “Effect on O3N–O1C channel current” value [26] was “small and inconsistent effect”.
